The full list was thinned out, with hits kept by preference.
XBP1 UPR activ: adaptive UPR (XBP1) activation; activation, % at 20 µM; AID 463104; CHO-XBP1 luciferase reporter, IRE1-XBP1 UPR activation, luminescence; percent of tunicamycin response, DMSO as zero; 0.33% of 330,000 active;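 active = versus positive control, 20 µM dose yields 30% or more activation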;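 note: 100% = tunicamycin at 10 µg/mL and 0% = DMSO only wells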
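Material: IRE1-XBP1 luciferase reporter CHO line / Quantity: one thousand reporter cells per well / Buffer or medium: F12 with 10% serum / Compound: 20 µM single concentration, DMSO 1% / Times: 6 h treatment, 37 °C / Detection: Steady-Glo luciferase glow luminescence, 10 min after reagent addition / Benchmarks: tunicamycin high, DMSO low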
UPR CHOP act: apoptotic UPR (CHOP) activation; CHO-CHOP luciferase reporter, luminescence; percent of tunicamycin response over DMSO baseline; activation, % at 10 µM; 0.34% of 330,000 active; AID 449763;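 active = at 10 µM dose, activation of 40% or more, normalized to positive control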;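 note: 100% = tunicamycin at 10 µg/mL and 0% = DMSO alone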
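System: CHO-CHOP luciferase reporter cell line | Buffer or medium: F12 medium containing 10% fetal bovine serum | Doses: One dose, 10 µM in 0.5% DMSO | Times: 6 h compound exposure at 37 °C after overnight seeding | Signal: Luciferase luminescence | Read-out: % activation vs tunicamycin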
PvdQ inh: P. aeruginosa PvdQ acylase inhibition. purified PvdQ acylase, fluorescence plate reader. inhibition, % at 10 µM. 0.063% of 340,000 active. AID 488965; in the data active = inhibition above about 30%, passing the limit was not always enough;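 note: 0% = vehicle neutral wells and 100% = reference inhibitor wells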
CHOP inhibitor: inhibitors of CHOP induction in ER stress response; CHO-K1 CHOP-promoter luciferase, tunicamycin-induced, 15-18 h; inhibition, % at 10 µM; 3.8% of 220,000 active; AID 2732;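 active = compounds that reduced the stress-induced luciferase reporter signal by more than about 70% of percent inhibition, limit read from the data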;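 note: 0% = tunicamycin plus vehicle and 100% = wells without tunicamycin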
The depositor's hits bear a star; x = not tested or not shown.

SMILES	XBP1 UPR activ	UPR CHOP act	PvdQ inh	CHOP inhibitor
Cc1ccnc2nc(C(=O)OCCOc3ccc(F)cc3)nn12	0	1	-15	-11
CCCCCCOc1ccc(N2C(=O)CC(N3CCN(CCN=CC4C(=O)CC(C)(C)CC4=O)CC3)C2=O)cc1 (stereo not given)	-2	1	-11	71*
O=c1c2ccccc2nc(COc2ccccc2)n1/N=C/c1cn[nH]c1-c1ccccc1	-1	3	-10	85*
O=[N+]([O-])c1ccc(N/N=C\c2ccccc2OCc2ccccc2)cc1	0	2	-22	76*
Clc1ccccc1COc1ccc(/C=N/n2cnnc2)cc1	-1	4	0	-1
CCOc1ccc(NC(=O)c2ccccn2)cc1	-6	-10	37*	47
c1ccc(OCc2nc(-c3ccncc3)no2)cc1	4	7	-4	-5
COCCCN1C(=O)c2ccc(C(=O)Nc3ccc(C)cc3C)cc2C1=O	-5	1	-10	x
O=C(O)CCCCCCCCCCP(=O)(c1ccccc1)c1ccccc1	-3	-2	-8	9
O=C(Nc1ccccc1C(=O)Nc1nnc(C(F)(F)F)s1)c1ccccc1	2	6	-2	88*
CCC1Oc2ccc(C)cc2N(Cc2cccc(C)c2)C1=O (stereo not given)	-1	0	5	96*
CCOC(=O)c1ccc(Oc2nc(N(C)C)nc(N(C)C)n2)cc1	0	-1	-4	71*
COc1ccccc1C(=O)Oc1cc(N)n(S(=O)(=O)c2ccc(C)cc2)n1	3	-2	-14	79*
Cc1ccc(C(=O)Nc2nc(C(C)(C)C)cs2)s1	12	3	-5	77*
CN(C)c1cccc(C(=O)OCc2cc(=O)oc3cc(O)ccc23)c1	1	2	7	90*
O=C(COc1ccc(Br)cc1Br)NC(=O)NC1CCCC1	2	3	-10	87*
Cc1ccc(NS(=O)(=O)c2ccc(C3CCCCC3)cc2)cc1	-3	-1	-9	95*
CCC(=O)c1ccc(OCC(O)CN2CCN(C(c3ccccc3)c3ccccc3)CC2)cc1 (stereo not given)	-1	0	-3	86*
Cc1cccc2c1[nH]c1nc(N/N=C\c3ccco3)nnc12	1	5	x	85*
O=C(Nc1ccc(Cl)cc1)c1ccc(CN2CCc3ccccc3C2)cc1	-7	1	-17	x
CCOc1cc(NC(=O)C2CCCCC2)c(OCC)cc1NC(=O)c1ccco1	-2	0	-15	84*
Cc1cc(=O)n2c(C(=O)Nc3ccc(C(=O)OC(C)C)cc3)c(C(=O)Nc3ccccc3)sc2n1	1	0	-8	96*
Oc1ccc(/C=N/N(c2ccccc2)c2ccccc2)c(O)c1O	-7	5	-14	x
CCN(CC)c1ccc2cc(NC(=O)CCC(=O)O)c(=O)oc2c1	-9	-9	-26	88*
Cc1ccc(O)c(CP(=O)(c2ccccc2)c2ccccc2)c1	-2	1	-9	-22
SMILES	XBP1 UPR activ	UPR CHOP act	PvdQ inh	CHOP inhibitor
COc1cccc(NC(=O)c2sc3ncn(CC(=O)N4CCN(c5ccccn5)CC4)c(=O)c3c2C)c1	-2	4	-12	x
C(=N\Nc1ccc2ccccc2n1)/c1ccc2c(c1)OCCO2	-10	-8	6	75*
O=C(COc1cccc(Br)c1)NN=C1c2ccccc2-c2ccccc21	1	3	-8	9
COCCn1c(=O)c2ccccc2c2ccccc2c1=O	2	1	4	13
CCOC(=O)C1=C(C)N(C)C(C)=C(C(=O)OCC)C1c1ccc(Cl)cc1	3	1	-16	80*
O=C1CN(C(=O)Cn2ncc(Cl)c(Cl)c2=O)c2ccccc2N1	x	x	-14	92*
CC(C)c1ccc(S(=O)(=O)Nc2ccc(SC(F)F)cc2)cc1	0	0	-16	101*
COc1cc(C2C3=C(CC(C)(C)CC3=O)OC3=C2C(=O)CC(C)(C)C3)cc([N+](=O)[O-])c1O	-1	-1	-18	-15
CN(C(=O)COC(=O)c1ccc(=O)n(Cc2ccccc2)n1)c1ccccc1	1	0	-25	0
COc1ccc(Cc2nc3ccc(C(=O)N(C)CCc4cnn(C)c4)cc3o2)cc1OC	-4	1	-12	x
CC(NC(=O)c1ccccc1F)c1nnc(SCC(=O)NC2CCCC2)n1C (stereo not given)	-1	-1	12	x
O=C(Nc1ccc(NC(=O)c2ccccc2O)cc1)Nc1ccc(F)cc1F	7	3	-12	71*
CCCSc1nc2c(cnn2-c2ccc(C)cc2)c(=O)[nH]1	1	-1	7	62
CC(C)CC(=O)Nc1nnc(-c2ccco2)s1	3	7	-4	84*
